# Calls of active or inactive are those of the source. The rule behind the calls is not given here.
# Key:
# MKN-45 = test: Cytotoxicity against human MKN45 cells after 24 hrs by MTT assay; conditions: MKN-45, 24 h
# MCF7 [1] = test: Cytotoxicity against human MCF7 cells after 72 hrs by MTT assay; format: functional, cell-based; conditions: MCF7, 24 h, in the assay text read “after 24 hrs” for “after 72 hrs”
# In short: (§1)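 MTT viability assay on HeLa, HL-60, MCF-7, MKN45 and LS174 cells. MTT (500 μg/mL) was added for 4 h at 37 °C and formazan dissolved in DMSO; A570 was read. IC50 came from linear regression; experiments were done in triplicate.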
# HeLa [2] = test: Cytotoxicity against human HeLa cells after 24 hrs by MTT assay
# HL-60 = test: Cytotoxicity against human HL60 cells after 72 hrs by MTT assay; format: functional, cell-based; conditions: HL-60, 24 h, in the assay text read “after 24 hrs” for “after 72 hrs”
# In short: as §1
# [3] = Cytotoxicity against human LS 174T cells after 24 hrs by MTT assay; conditions: LS174T
# HeLa [4] = test: Induction of lysosomal membrane permeabilization in human HeLa cells assessed as acridine orange red fluorescence at 2 uM after 24 hrs by flow cytometry; format: functional
# In short: (§2)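 Each compound was tested at three concentrations on HeLa cells for 24 h. Adherent and floating cells were pooled and stained with 20 μg/mL acridine orange for 2 min at room temperature. Lysosomal rupture was scored by flow cytometry as percentage of cells with AO red fluorescence.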
# Calf thymus DNA [5] = test: Binding affinity to calf thymus DNA assessed as circular dichroism by CD spectroscopy; format: nucleic-acid assay; conditions: Bos taurus
# In short: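 CT DNA (100 μM) with drug (20 μM) in 20 mM Tris-HCl pH 7.4. DNA concentration set by UV absorbance, A260/A280 above 1.8. CD spectrum recorded 200-400 nm in a 1 cm cell after shaking, thermal equilibration and buffer subtraction. Analysed over 230-300 nm.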
# HeLa [6] = test: Induction of apoptosis in human HeLa cells assessed as damaged cells at IC50 concentration after 24 hrs using annexin V/propidium iodide staining by flow cytometry; format: functional
# In short: (§3)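 HeLa cells, seeded at 1 × 10^6 per well, were treated for 24 h at a fixed concentration set per compound. Cells were washed in cold PBS and resuspended in binding buffer. Staining was annexin V-FITC at 4 °C in the dark for 15 min, then PI for 5 min. Quadrants were read by flow cytometry: live, early apoptotic, late apoptotic, damaged. Run three times.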
# HeLa [7] = test: Induction of cytochrome c release into cytosol in human HeLa cells at IC50 concentration after 24 hrs by FITC/Hoechst soluble immunocytochemical staining; format: functional, cell-based
# In short: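 HeLa cells were treated 24 h at compound-specific concentrations, then fixed in 10% formaldehyde, permeabilized in 90% methanol and blocked with milk. Staining was rabbit anti-cytochrome c (1:500) then FITC goat anti-rabbit IgG (1:100), 1 h each at room temperature, with 2 μg/mL Hoechst 33258 as counterstain. Cytosolic green signal was imaged by confocal microscopy.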
# HeLa [8] = test: Induction of lysosomal membrane permeabilization in human HeLa cells assessed as acridine orange red fluorescence at 4 uM after 24 hrs by flow cytometry; format: functional
# In short: as §2
# HeLa [9] = test: Induction of lysosomal membrane permeabilization in human HeLa cells assessed as acridine orange red fluorescence at 6 uM after 24 hrs by flow cytometry; format: functional
# In short: as §2
# [10] = target: DNA topoisomerase 2-alpha (Homo sapiens) (UniProt P11388); test: Inhibition of DNA topoisomerase 2-mediated kDNA decatenation at 100 uM
# Sequence of DNA topoisomerase 2-alpha (Homo sapiens) (P11388 whole entry): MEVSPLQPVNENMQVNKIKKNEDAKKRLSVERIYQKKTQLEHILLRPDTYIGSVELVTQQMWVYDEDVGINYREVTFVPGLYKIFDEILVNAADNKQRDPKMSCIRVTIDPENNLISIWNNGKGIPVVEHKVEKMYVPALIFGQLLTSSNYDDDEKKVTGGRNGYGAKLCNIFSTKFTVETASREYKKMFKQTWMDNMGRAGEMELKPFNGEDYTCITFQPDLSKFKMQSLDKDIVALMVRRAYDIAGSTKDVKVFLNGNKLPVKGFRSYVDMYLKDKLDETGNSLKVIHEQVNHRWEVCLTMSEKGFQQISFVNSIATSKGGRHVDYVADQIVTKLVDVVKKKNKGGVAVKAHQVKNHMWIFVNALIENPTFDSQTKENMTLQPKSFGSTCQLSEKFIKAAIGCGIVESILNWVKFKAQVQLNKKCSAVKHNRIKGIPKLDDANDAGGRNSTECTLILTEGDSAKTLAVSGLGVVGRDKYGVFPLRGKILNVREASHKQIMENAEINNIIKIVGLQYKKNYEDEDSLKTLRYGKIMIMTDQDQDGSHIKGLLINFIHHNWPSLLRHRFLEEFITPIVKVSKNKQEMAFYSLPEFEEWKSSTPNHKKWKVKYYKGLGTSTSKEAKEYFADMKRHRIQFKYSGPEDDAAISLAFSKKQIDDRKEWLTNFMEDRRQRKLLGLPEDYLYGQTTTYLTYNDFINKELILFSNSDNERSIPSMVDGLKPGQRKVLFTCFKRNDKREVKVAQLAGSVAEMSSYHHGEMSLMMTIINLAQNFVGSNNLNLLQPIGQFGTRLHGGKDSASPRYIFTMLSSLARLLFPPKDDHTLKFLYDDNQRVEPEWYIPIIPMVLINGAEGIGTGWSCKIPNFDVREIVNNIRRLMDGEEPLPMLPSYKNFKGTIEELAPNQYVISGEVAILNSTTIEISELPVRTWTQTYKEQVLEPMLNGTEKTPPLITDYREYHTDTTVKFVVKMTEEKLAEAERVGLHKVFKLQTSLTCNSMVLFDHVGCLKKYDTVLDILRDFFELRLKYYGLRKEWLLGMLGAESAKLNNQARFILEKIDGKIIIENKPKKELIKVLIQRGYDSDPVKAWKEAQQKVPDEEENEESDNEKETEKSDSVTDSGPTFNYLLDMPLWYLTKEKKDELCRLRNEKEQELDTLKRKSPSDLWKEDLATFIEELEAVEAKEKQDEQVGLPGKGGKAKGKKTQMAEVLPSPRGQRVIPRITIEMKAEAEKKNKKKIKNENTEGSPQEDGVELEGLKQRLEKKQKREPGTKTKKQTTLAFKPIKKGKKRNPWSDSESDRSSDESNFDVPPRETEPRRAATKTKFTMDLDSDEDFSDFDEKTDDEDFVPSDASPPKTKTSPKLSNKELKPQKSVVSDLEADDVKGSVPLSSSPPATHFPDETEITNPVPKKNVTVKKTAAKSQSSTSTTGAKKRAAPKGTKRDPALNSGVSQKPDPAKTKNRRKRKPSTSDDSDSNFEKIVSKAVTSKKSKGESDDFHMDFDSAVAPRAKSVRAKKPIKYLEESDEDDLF
# In short: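 Cell-free topo II decatenation: 0.2 μg kDNA was incubated with HeLa-cell topo II extract and compound at 100 μM. The cleavage buffer contained 50 mM Tris-HCl pH 8.0, 120 mM KCl, 10 mM MgCl2, 1 mM ATP and 0.5 mM DTT. Reactions ran 15 min at 37 °C and were stopped with SDS. Products were resolved on 1% agarose and stained with ethidium bromide.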
# Nucleic Acid = test: Induction of conformational changes in Escherichia coli pBR322 DNA assessed as DNA relaxation at 100 uM after 2 hrs by gel electrophoresis; format: nucleic-acid assay
# In short: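 pBR322 plasmid (200 ng) was incubated with compound at 100 μM in Tris-HCl pH 7.4 for 2 h at 37 °C. Samples ran on 1% agarose and were stained with ethidium bromide; supercoiled versus relaxed forms were judged from gel migration.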
# HeLa [11] = test: Induction of apoptosis in human HeLa cells assessed as early apoptotic cells at IC50 concentration after 24 hrs using annexin V/propidium iodide staining by flow cytometry; format: functional
# In short: as §3
# Calf thymus DNA [12] = test: Binding affinity to calf thymus DNA by fluorescent spectra analysis; format: nucleic-acid assay; conditions: Bos taurus
# In short: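 Compounds at 10, 20, 30 and 50 μM in 20 mM Tris-HCl pH 7.4, with or without 100 μM CT DNA (no-DNA samples as control). Incubated 1 day in the dark at 25 °C. Fluorescence wavelength and intensity read at 25 °C. Scatchard binding constant calculated.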
# HeLa [13] = test: Induction of apoptosis in human HeLa cells assessed as viable cells at IC50 concentration after 24 hrs using annexin V/propidium iodide staining by flow cytometry; format: functional
# In short: as §3
# HeLa [14] = test: Induction of apoptosis in human HeLa cells assessed as late apoptotic cells at IC50 concentration after 24 hrs using annexin V/propidium iodide staining by flow cytometry; format: functional
# In short: as §3
# HeLa [15] = test: Induction of lysosomal membrane permeabilization in human HeLa cells assessed as acridine orange red fluorescence at 10 uM after 24 hrs by flow cytometry; format: functional
# In short: as §2
# HeLa [16] = test: Induction of lysosomal membrane permeabilization in human HeLa cells assessed as acridine orange red fluorescence at 5 uM after 24 hrs by flow cytometry; format: functional
# In short: as §2
# HeLa [17] = test: Induction of lysosomal membrane permeabilization in human HeLa cells assessed as acridine orange red fluorescence at 15 uM after 24 hrs by flow cytometry; format: functional
# In short: as §2
# HeLa [18] = test: Induction of lysosomal membrane permeabilization in human HeLa cells assessed as acridine orange red fluorescence at 1 uM after 24 hrs by flow cytometry; format: functional
# In short: as §2
# HeLa [19] = test: Induction of lysosomal membrane permeabilization in human HeLa cells assessed as acridine orange red fluorescence at 3 uM after 24 hrs by flow cytometry; format: functional
# In short: as §2
# MCF7 [20] = test: Cytotoxicity against human MCF7 cells after 24 hrs by MTT assay; conditions: MCF7, 24 h
# HeLa [21] = test: Induction of lysosomal membrane permeabilization in human HeLa cells assessed as acridine orange red fluorescence at 11 uM after 24 hrs by flow cytometry; format: functional
# In short: as §2
# HeLa [22] = test: Induction of lysosomal membrane permeabilization in human HeLa cells assessed as acridine orange red fluorescence at 8 uM after 24 hrs by flow cytometry; format: functional
# In short: as §2
# [23] = in the assay text read “late apoptotic cells” for “damaged cells”
Structure (SMILES),IC50 (MKN-45) [µM],IC50 (MCF7 [1]) [µM],IC50 (HeLa [2]) [µM],IC50 (HL-60) [µM],IC50 [3] [µM],Activity (HeLa [4]) [%],Activity (Calf thymus DNA [5]),Activity (HeLa [6]; [23]) [%],Activity (HeLa [7]),Activity (HeLa [8]) [%],Activity (HeLa [9]) [%],Activity [10],Activity (Nucleic Acid),Activity (HeLa [11]) [%],other results
CNc1ccc2c3c(cccc13)C(=O)N(CCCN(C)C)C2=O,> 50,9.66,23.4,21.6,31.5,–,–,–,–,–,–,–,–,–,–
CCCCCCCCN1C(=O)c2cccc3c(NCCNCCN(C)C)ccc(c23)C1=O,9.28,3.76,4.5,5.13,9.27,92.29,inactive,9.82,Active,90.98,85.74,Active,inactive,90.07,Activity (Calf thymus DNA [12]): inactive
CCCCCCCCCCCCNc1ccc2c3c(cccc13)C(=O)N(CCCNCCN(C)C)C2=O,15.5,2.56,4.71,4.04,9.43,85.49,inactive,98.89,Active,82.37,44.64,Active,inactive,–,Activity (HeLa [13]): 1.05%; Activity (HeLa [14]): 98.89%
CCCCCCCCNc1ccc2c3c(cccc13)C(=O)N(CCCN(C)C)C2=O,17.6,5.15,8.52,5.53,5.87,–,–,–,–,–,–,–,–,–,–
CN(C)CCN1C(=O)c2cccc3cc(N)cc(c23)C1=O [AMONAFIDE],> 50,–,10.7,–,20.3,–,–,–,–,–,–,Active,–,–,Activity (HeLa [15]): 10%; Activity (HeLa [16]): 112%; Activity (HeLa [17]): 77.27%; Kb (Calf thymus DNA [12]): 14300 M⁻¹
CCCCCCCCCCCCN1C(=O)c2cccc3c(NCCN(C)C)ccc(c23)C1=O,9.03,3.57,9.13,5.32,12.8,–,–,–,–,–,–,–,–,–,–
CCCCCCCCCCCCN1C(=O)c2cccc3c(NCCN4CCN(C)CC4)ccc(c23)C1=O,9.28,2.79,5.45,7.05,12.7,97.39,inactive,12.75,Active,95.81,92.83,Active,inactive,86.98,–
CCCCCCCCCCCCNc1ccc2c3c(cccc13)C(=O)N(CCCN1CCN(C)CC1)C2=O,8.43,2.48,2.89,2.98,7.43,–,inactive,14.96,Active,–,–,Active,inactive,84.84,Activity (HeLa [16]): 59.82%; Activity (HeLa [18]): 96.01%; Activity (HeLa [19]): 95.2%
CCCCCCCCNc1ccc2c3c(cccc13)C(=O)N(CCCN1CCN(C)CC1)C2=O,22.2,–,8.1,5.7,18.4,–,inactive,–,Active,–,–,Active,inactive,–,IC50 (MCF7 [20]): 5.72 µM; Activity (HeLa [6]): 96.66%; Activity (HeLa [21]): 83.18%; Activity (HeLa [16]): 89.48%; Activity (HeLa [13]): 3.28%; Activity (HeLa [22]): 91.86%; Activity (HeLa [14]): 96.7%
CCCCCCCCCCCCN1C(=O)c2cccc3c(NCCCCCCCC)ccc(c23)C1=O,> 50,> 50,46.4,> 50,> 50,–,–,–,–,–,–,–,–,–,–
COc1cccc2c1C(=O)c1c(O)c3c(c(O)c1C2=O)C[C@@](O)(C(=O)CO)C[C@@H]3O[C@H]1C[C@H](N)[C@H](O)[C@H](C)O1,–,–,–,–,–,–,–,–,–,–,–,Active,Active,–,–
CCCCCCCCNc1ccc2c3c(cccc13)C(=O)N(CCCNCCN(C)C)C2=O,14.8,2.41,4.06,2.67,9.16,83.13,inactive,–,Active,84.5,32.89,Active,inactive,74.25,Activity (HeLa [13]): 25.7%
